Screening data from PubChem.
CTSL1 counter: Fasciola hepatica cathepsin L1 inhibitors, primary screen, counter-screen for PFM18AAP inhibitor project, biochemical, QFRET, fluorogenic peptide substrate; recombinant F. hepatica cathepsin L1, Z-Leu-Arg-MCA fluorescence; inhibition, % at 5.96 µM; actives 0.49% (n = 300,000); AID 1906, 2009;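 active = inhibition above the mean of all tested compounds plus 3 SD, set per screening campaign, cut at about 17% in these data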;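 note: 0% = plate median of test compound wells and 100% = 1 µM Z-Phe-Ala-diazomethylketone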
UCH37 inh: inhibitors of human UCH37 deubiquitinase, primary screen, biochemical, Ub-AMC cleavage, fluorescence. Ubiquitin carboxyl-terminal hydrolase isozyme L5 (Homo sapiens), Q9Y5K5. inhibition, % (test concentration not listed). actives 0.33% (n = 330,000). purified proteasome/UCH37;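 active = mean inhibition over replicate wells above about 20%, limit read from the data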;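 note: 0% = compound-free wells with enzyme and 100% = wells lacking proteasome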
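Signal – fluorescence, ex 355 nm, em 460 nm · System – Proteasome-bound UCH37 · Input – 0.15 nM proteasome as dispensed · Timing – 30 min preincubation with enzyme, 25 min cleavage at room temperature · Read-out basis – percent inhibition of cleavage signal versus uninhibited and no-proteasome wells · Medium – Tris-HCl pH 7.4 with ATP-MgCl2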
GSTO1 inh: inhibitors of recombinant GSTO1, primary screen, counter-screen for RBBP9 inhibitor project, biochemical, fluorescence polarization. Glutathione S-transferase omega-1 (Homo sapiens), P78417. activity-based probe fluorescence polarization. inhibition, % at 5.96 µM. actives 1.1% (n = 300,000). AID 1974, 2009;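 active = inhibition above the campaign mean inhibition plus 3 SD, cut at about 35% in these data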;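 note: 0% = GSTO1-1 with DMSO and 100% = wells lacking GSTO1-1 enzyme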
PAD4 FP inh: human PAD4 inhibitors, primary screen, biochemical, fluorescence polarization, 1536-well format | Protein-arginine deiminase type-4 (Homo sapiens), Q9UM07 | recombinant PAD4, RCA probe fluorescence polarization | inhibition, % at 6.36 µM | actives 0.41% (n = 330,000) | AID 485272, 2010;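 active = percent inhibition above a cutoff equal to the mean of all tested compounds plus 3 SD, cut at about 15% in these data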;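 note: 0% = PAD4 with RCA probe and DMSO and 100% = probe without PAD4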
Target sequence (Q9UM07 whole entry, looked up): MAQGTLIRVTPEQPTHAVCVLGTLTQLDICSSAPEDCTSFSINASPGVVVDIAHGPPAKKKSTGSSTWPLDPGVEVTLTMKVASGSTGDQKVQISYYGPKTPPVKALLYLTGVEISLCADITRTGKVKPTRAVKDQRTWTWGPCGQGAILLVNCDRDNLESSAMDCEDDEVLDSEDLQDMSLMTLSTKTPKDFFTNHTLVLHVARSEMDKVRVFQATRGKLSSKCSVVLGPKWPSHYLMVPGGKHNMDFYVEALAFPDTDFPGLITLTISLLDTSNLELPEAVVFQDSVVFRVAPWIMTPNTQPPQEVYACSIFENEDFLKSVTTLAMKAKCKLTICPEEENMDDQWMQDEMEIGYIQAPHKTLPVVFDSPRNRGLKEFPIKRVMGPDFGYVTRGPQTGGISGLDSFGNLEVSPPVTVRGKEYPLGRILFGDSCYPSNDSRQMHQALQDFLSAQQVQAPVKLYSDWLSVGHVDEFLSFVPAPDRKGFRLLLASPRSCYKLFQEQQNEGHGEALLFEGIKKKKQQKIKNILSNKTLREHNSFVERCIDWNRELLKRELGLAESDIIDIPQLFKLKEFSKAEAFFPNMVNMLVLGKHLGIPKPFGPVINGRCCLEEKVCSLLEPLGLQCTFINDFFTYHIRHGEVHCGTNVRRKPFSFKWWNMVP
TDP2 absorb: human TDP2 enzyme inhibitors, primary screen, biochemical, epi absorbance, recombinant enzyme. Tyrosyl-DNA phosphodiesterase 2 (Homo sapiens), O95551. T5PNP hydrolysis, p-nitrophenol absorbance 415 nm. inhibition, % at 12.8 µM. actives 0.34% (n = 370,000). AID 720702, 2013;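 active = inhibition above the mean of all tested compounds plus 3 SD, set per campaign, cut at about 25% in these data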;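 note: 0% = DMSO with enzyme and 100% = buffer with substrate but no TDP2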
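Material: recombinant human TDP2; quantity: TDP2 enzyme at 120 nM final; medium: Tris-HCl pH 7.5 with MgCl2; compound: single concentration, 12.8 µM nominal, with 1% DMSO; incubation: 2 h enzyme incubation at 37 °C; signal: epi absorbance; measure: percent inhibition; benchmarks: high control without enzyme, low control DMSO plus TDP2; repeats: singlicate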
HKDC1 inhibitor: HKDC1 hexokinase inhibitors, primary screen, biochemical, fluorescence, uHTS; inhibition, % at 20 µM; recombinant HKDC1, G6PDH/diaphorase resazurin coupled fluorescence; AID 493160, 2011; actives 0.16% (n = 340,000);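 active = inhibition above about 35% when tested at 20 µM, limit read from the data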;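 note: plate controls were DMSO wells with enzyme for no effect and DMSO wells lacking enzyme for full effect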
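Material – in-house recombinant HK5 (HKDC1) enzyme · Quantity – HKDC1 at 5 µg/mL · Buffer or medium – pH 8.0 Tris buffer with 10 mM MgCl2 · Reagent – glucose with 1 mM ATP · Dosing – single 20 µM dose · Times – reaction time 90 min, room temperature, protected from light · Technique – resorufin fluorescence at 613 nm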
GSTO1 inh conf: GSTO1 inhibitor hit confirmation, counter-screen for RBBP9 inhibitor project, biochemical, fluorescence polarization, triplicate; shares compounds with GSTO1 inh; recombinant GSTO1, probe fluorescence polarization; inhibition, % at 5.96 µM; actives 54% (n = 2,400);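 active = inhibition above the primary screen's cutoff, its mean inhibition plus 3 SD, cut at about 35% in these data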;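 note: loss of polarization as inhibitors block binding of rhodamine sulfonate ester activity probe; 0% = GSTO1 with DMSO and 100% = wells lacking GSTO1 enzyme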
PAD4 FP conf: human PAD4 inhibitors, confirmation, biochemical, fluorescence polarization; AID 488796, 2010; actives 28% (n = 1,200); shares compounds with PAD4 FP inh; inhibition, % at 6.36 µM; recombinant PAD4, RCA probe fluorescence polarization;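 active = mean inhibition across replicates above the hit cutoff set by the earlier primary screen, cut at about 15% in these data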;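 note: inhibitors block active-site labeling by the probe so polarization falls; 0% = PAD4 with probe and DMSO and 100% = probe without PAD4 enzyme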
TDP2 confirm: human TDP2 enzyme inhibitors, retest, confirmation, biochemical, epi absorbance, recombinant enzyme; shares compounds with TDP2 absorb; absorbance read-out; inhibition, % at 12.8 µM; actives 22% (n = 1,100); in the data active = inhibition above about 25%;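 note: 0% = vehicle with enzyme and 100% = no enzyme buffer only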
The depositor's hits bear a star. Hits are enriched below; roughly 1.6% of the tested compounds scored in any of these assays.

How did Cc1ccc(NC(=O)CCSc2ccccc2)c(C)c1 do in these assays?
CTSL1 counter: -0.7; UCH37 inh: 1.3; GSTO1 inh: 4.8; PAD4 FP inh: -1.8

Results for Cc1cccc(N2C(=O)NC(=O)/C(=C/c3cc4c(cc3[N+](=O)[O-])OCO4)C2=O)c1 ?
CTSL1 counter: 5.0; UCH37 inh: -1.0; GSTO1 inh: 28.8; PAD4 FP inh: -2.7; TDP2 absorb: -4.8; HKDC1 inhibitor: 12.4

How did O=c1[nH]c(=S)n(-c2ccccc2F)c(O)c1C=Nc1ccc(N2CCOCC2)cc1 do in these assays?
CTSL1 counter: -1.6; UCH37 inh: 7.7; GSTO1 inh: 43.1*; PAD4 FP inh: 17.4*; TDP2 absorb: 1.9; HKDC1 inhibitor: 13.0; PAD4 FP conf: 3.2

What do the screens show for `N/C(=N\N=C/c1ccc(-c2ccc(O)c(C(=O)O)c2)o1)N[N+](=O)[O-]`?
CTSL1 counter: 4.0; GSTO1 inh: 40.0*; PAD4 FP inh: 1.1; TDP2 absorb: 28.4*; HKDC1 inhibitor: 15.9; GSTO1 inh conf: 57.3*; TDP2 confirm: -2.0

How did CCCCn1c(O)c(C(C)=NCCCn2ccnc2)c(=O)[nH]c1=O do in these assays?
CTSL1 counter: 0.7; UCH37 inh: -0.8; GSTO1 inh: 8.7; PAD4 FP inh: 27.4*; TDP2 absorb: -0.1; HKDC1 inhibitor: -7.4; PAD4 FP conf: 15.7*

How did COCCCn1c(N)c(C(=O)NCc2ccco2)c2nc3ccccc3nc21 do in these assays?
CTSL1 counter: 4.4; GSTO1 inh: 75.9*; PAD4 FP inh: -4.9; TDP2 absorb: 92.3*; HKDC1 inhibitor: 15.2; GSTO1 inh conf: 2.1; TDP2 confirm: 15.3

What do the screens show for `CN1C(=O)C(=Cc2ccc(N3CCCCCC3)o2)C(=O)N(C)C1=S`?
CTSL1 counter: -1.2; UCH37 inh: 14.8; GSTO1 inh: -17.8; PAD4 FP inh: -4.9; TDP2 absorb: -6.5; HKDC1 inhibitor: -0.5

How did COc1cc2c(cc1O)[C@@H]1Cc3ccc(OC)c(O)c3CN1CC2 do in these assays?
CTSL1 counter: 65.5*; UCH37 inh: 1.8; GSTO1 inh: 69.4*; PAD4 FP inh: -5.8; TDP2 absorb: 53.6*; HKDC1 inhibitor: 16.1; GSTO1 inh conf: 6.5; TDP2 confirm: 37.8*

Results for Cc1cc2c(C(F)(F)F)cc(=O)oc2c2c1NCCC2 ?
CTSL1 counter: -2.7; UCH37 inh: -29.9; GSTO1 inh: -6.6; PAD4 FP inh: -3.3; TDP2 absorb: 7.7; HKDC1 inhibitor: -3.9

What do the screens show for `CC(C)(C)n1nnnc1C1CN=C(c2ccccc2)c2cc(Cl)ccc2N1` (configuration not stated)?
TDP2 absorb: 11.1

Results for COCCCn1c(N)c(C(=O)Nc2ccccc2)c2nc3ccccc3nc21 ?
CTSL1 counter: 0.7; UCH37 inh: -17.6; GSTO1 inh: 6.2; PAD4 FP inh: -0.2; TDP2 absorb: 9.1; HKDC1 inhibitor: 7.5

What do the screens show for `CCC(C)NC(=O)c1c(N)n(CC2CCCO2)c2nc3ccccc3nc12` (configuration not stated)?
CTSL1 counter: 0.7; UCH37 inh: -314.0; GSTO1 inh: 38.4*; PAD4 FP inh: -12.8; TDP2 absorb: 62.3*; HKDC1 inhibitor: 15.6; GSTO1 inh conf: 57.8*; TDP2 confirm: -0.8

Results for CN(C)C(=O)Oc1cccc2c(OC(=O)N(C)C)cccc12 ?
CTSL1 counter: -0.3; UCH37 inh: 4.7; GSTO1 inh: 8.4; PAD4 FP inh: 23.7*; TDP2 absorb: 1.9; HKDC1 inhibitor: -2.3; PAD4 FP conf: 6.8

What do the screens show for `CC(C)(C)OC(=O)c1c(N)n(Cc2ccco2)c2nc3ccccc3nc12`?
CTSL1 counter: 6.6; UCH37 inh: inactive; GSTO1 inh: 56.4*; PAD4 FP inh: 18.6*; TDP2 absorb: 66.9*; HKDC1 inhibitor: 5.0; GSTO1 inh conf: 3.4; TDP2 confirm: -4.0

How did Nc1c(C(=O)OCc2ccccc2)c2nc3ccccc3nc2n1Cc1cccs1 do in these assays?
CTSL1 counter: 1.3; UCH37 inh: -193.0; GSTO1 inh: 50.6*; PAD4 FP inh: 24.8*; TDP2 absorb: 25.3*; HKDC1 inhibitor: -4.1; GSTO1 inh conf: 30.5; PAD4 FP conf: -3.8; TDP2 confirm: -2.9

What do the screens show for `COc1ccccc1NC(=O)CN(Cc1ccccc1)S(C)(=O)=O`?
CTSL1 counter: -2.9; UCH37 inh: 0.9; GSTO1 inh: 12.8; PAD4 FP inh: 3.3; TDP2 absorb: -0.8; HKDC1 inhibitor: -6.2

What do the screens show for `COC(=O)C1C(c2ccc(I)cc2)CC2CCC1N2C` (configuration not stated)?
TDP2 absorb: -2.5

What do the screens show for `CC(C)(C)NC(=O)CN1C(=O)[C@@H](Cc2c[nH]c3ccccc23)N=C(c2ccccc2)c2ccccc21`?
TDP2 absorb: -11.9

Results for CCCCn1c(NS(=O)(=O)c2ccccc2)c(C(=O)OCC)c2nc3ccccc3nc21 ?
CTSL1 counter: 0.1; UCH37 inh: inactive; GSTO1 inh: 66.0*; PAD4 FP inh: 63.4*; TDP2 absorb: 88.3*; HKDC1 inhibitor: -10.7; GSTO1 inh conf: 66.0*; PAD4 FP conf: -13.3; TDP2 confirm: 83.4*

What do the screens show for `COc1ccc(OC)c(N2C(=O)NC(=O)/C(=C\c3ccc([N+](=O)[O-])s3)C2=O)c1`?
CTSL1 counter: 6.3; UCH37 inh: 8.9; GSTO1 inh: 39.8*; PAD4 FP inh: -26.0; TDP2 absorb: 28.4*; HKDC1 inhibitor: 11.5; GSTO1 inh conf: 26.0; TDP2 confirm: 17.9
